Activity calls are given as the source filed them. The rule behind the calls is not given here.
Experiments:
[1] = Metabolic stability in human serum assessed as full length product remaining after 10 mins by HPLC; type: ADME, cell-free; details: read-out: Stability
Summary of the method: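 About 0.5 A260 units compound in 1% human serum in PBS, 37 °C; aliquot taken at 10 min, analysed by anion-exchange HPLC for percent intact full-length product.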

[2] = target: T1, Toll-like receptor 8 (Homo sapiens) (UniProt Q9NR97); assay: Activation of human TLR8 expressed in HEK293XL assessed as fold induction of NF-kappaB activity at 50 ug/ml after 18 hrs by reporter gene assay relative to control
T1 sequence (whole entry): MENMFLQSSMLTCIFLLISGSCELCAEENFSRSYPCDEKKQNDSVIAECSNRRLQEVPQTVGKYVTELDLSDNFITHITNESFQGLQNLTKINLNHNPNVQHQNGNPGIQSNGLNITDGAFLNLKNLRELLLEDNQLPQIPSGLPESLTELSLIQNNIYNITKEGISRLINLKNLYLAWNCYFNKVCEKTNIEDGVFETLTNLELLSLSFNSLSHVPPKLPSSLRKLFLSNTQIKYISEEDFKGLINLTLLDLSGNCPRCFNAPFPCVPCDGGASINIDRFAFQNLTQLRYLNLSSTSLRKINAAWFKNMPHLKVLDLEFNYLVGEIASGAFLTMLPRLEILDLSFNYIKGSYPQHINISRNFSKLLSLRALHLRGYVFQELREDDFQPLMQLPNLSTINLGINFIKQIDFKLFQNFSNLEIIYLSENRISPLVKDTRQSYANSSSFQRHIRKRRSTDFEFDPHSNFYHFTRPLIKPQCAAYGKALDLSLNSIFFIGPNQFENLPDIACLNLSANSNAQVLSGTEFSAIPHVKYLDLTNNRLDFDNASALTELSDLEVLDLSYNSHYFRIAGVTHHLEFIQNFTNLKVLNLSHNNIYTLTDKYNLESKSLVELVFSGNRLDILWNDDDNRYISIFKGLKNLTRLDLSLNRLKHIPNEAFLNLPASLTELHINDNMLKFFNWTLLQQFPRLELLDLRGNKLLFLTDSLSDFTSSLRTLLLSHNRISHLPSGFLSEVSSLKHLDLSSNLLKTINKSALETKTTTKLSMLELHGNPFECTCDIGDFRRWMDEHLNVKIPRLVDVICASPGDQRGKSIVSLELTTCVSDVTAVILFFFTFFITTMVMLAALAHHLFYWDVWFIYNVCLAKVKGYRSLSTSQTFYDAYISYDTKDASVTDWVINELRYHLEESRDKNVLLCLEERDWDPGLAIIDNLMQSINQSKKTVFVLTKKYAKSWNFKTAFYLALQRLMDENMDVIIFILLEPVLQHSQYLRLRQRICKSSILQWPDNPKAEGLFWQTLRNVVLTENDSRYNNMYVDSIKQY
Summary of the method: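 HEK293 cells stably expressing human TLR7 or TLR8, transiently transfected with SEAP reporter plasmid; medium replaced, SIMRA compounds added, 18 h incubation. Supernatant SEAP measured by QuantiBlue; expressed as fold increase in NF-κB activity over PBS control. Tabulated data at 50 μg/mL, representative of three independent experiments.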

Homo sapiens = species: Homo sapiens; assay: Ratio of human TLR7 activity to human TLR8 activity
Summary of the method: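 TLR7/TLR8 ratio computed from fold NF-κB (SEAP reporter) activation in HEK293 cells stably expressing human TLR7 versus TLR8, compounds at 50 μg/mL, 18 h exposure; representative of three independent experiments.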

[3] = target: Toll-like receptor 3 (Homo sapiens) (UniProt O15455); assay: Activation of human TLR3 expressed in HEK293 assessed as induction of NF-kappaB activity reporter gene assay; type: cell-based
Chain of Toll-like receptor 3 (Homo sapiens) (O15455 whole entry): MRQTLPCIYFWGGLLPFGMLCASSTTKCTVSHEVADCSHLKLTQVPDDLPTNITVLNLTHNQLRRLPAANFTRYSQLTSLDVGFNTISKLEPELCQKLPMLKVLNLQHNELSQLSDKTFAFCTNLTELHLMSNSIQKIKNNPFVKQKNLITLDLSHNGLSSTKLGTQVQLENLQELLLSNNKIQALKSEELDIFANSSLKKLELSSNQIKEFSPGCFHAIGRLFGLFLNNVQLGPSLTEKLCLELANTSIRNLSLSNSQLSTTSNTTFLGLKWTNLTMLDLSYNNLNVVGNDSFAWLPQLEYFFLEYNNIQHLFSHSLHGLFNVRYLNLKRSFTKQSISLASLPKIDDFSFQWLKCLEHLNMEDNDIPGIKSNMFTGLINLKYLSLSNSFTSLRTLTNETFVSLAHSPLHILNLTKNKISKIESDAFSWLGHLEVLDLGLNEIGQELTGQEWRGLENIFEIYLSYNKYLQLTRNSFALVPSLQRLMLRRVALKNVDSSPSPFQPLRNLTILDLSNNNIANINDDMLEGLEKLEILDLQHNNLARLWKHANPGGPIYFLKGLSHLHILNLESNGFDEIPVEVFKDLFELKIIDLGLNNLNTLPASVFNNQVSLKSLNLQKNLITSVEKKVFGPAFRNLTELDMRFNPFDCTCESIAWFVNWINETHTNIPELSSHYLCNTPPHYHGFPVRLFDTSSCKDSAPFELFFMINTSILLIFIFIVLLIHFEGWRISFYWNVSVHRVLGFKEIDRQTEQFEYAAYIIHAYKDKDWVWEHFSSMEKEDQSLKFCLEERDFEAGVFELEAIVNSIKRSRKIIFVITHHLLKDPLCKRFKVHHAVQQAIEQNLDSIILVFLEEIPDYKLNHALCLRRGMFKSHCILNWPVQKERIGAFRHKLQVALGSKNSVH

Splenocyte [4] = assay: Immunomodulatory activity in C57BL/6 mouse splenocytes bearing TLR7 receptor assessed as IL6 release at 100 ug/ml after 24 hrs by ELISA; type: functional, cell-based
Summary of the method: (§1)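 C57BL/6 splenocytes in RPMI 1640 with 10% FBS, penicillin/streptomycin, 2 mM L-glutamine, plated at 5 × 10^6 cells/mL; compounds in PBS added, 37 °C for 24 h. Supernatant IL-12 and IL-6 by ELISA; representative of three independent experiments.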

Splenocyte [5] = assay: Immunomodulatory activity in C57BL/6 mouse splenocytes bearing TLR7 receptor assessed as IL12 release at 100 ug/ml after 24 hrs by ELISA; type: functional, cell-based; summary of the method: as §1
PBMC [6] = assay: Immunomodulatory activity in human PBMC assessed as induction of IL12 at 100 ug/ml after 24 hrs; type: functional, cell-based
Summary of the method: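 Human PBMCs plated at 5 × 10^6 cells/mL; compounds dissolved in PBS added at various concentrations, 37 °C for 24 h. Supernatant cytokines/chemokines quantified with human Luminex multiplex kit.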

PBMC [7] = assay: Immunomodulatory activity in human PBMC assessed as induction of IFN-alpha at 100 ug/ml after 24 hrs

| Compound | remaining at 10 min [1] | fold change (FC) [2] | Ratio (Homo sapiens) | Activity [3] | Activity (Splenocyte [4]) | Activity (Splenocyte [5]) | Activity (PBMC [6]) | IFN-alpha (PBMC [7]) |
| --- | --- | --- | --- | --- | --- | --- | --- | --- |
| Nc1ccn([C@@H]2O[C@H](CO)[C@@H](OP(=O)(S)OC[C@H]3O[C@@H](n4ccc(=O)[nH]c4=O)[C@H](O)[C@@H]3OP(=O)(S)OC[C@H]3O[C@@H](n4ccc5c(=O)[nH]c(N)nc54)[C@H](O)[C@@H]3OP(=O)(S)OC[C@H]3O[C@@H](n4cnc5c(N)ncnc54)[C@H](O)[C@@H]3OP(=O)(S)OC[C@H]3O[C@@H](n4ccc(N)nc4=O)[C@H](O)[C@@H]3OP(=O)(S)OC[C@H]3O[C@@H](n4ccc5c(=O)[nH]c(N)nc54)[C@H](O)[C@@H]3OP(=O)(S)OC[C@H]3O[C@@H](n4cnc5c(N)ncnc54)[C@H](O)[C@@H]3OP(=O)(S)OC[C@H]3O[C@@H](n4ccc5c(=O)[nH]c(N)nc54)[C@H](O)[C@@H]3OP(=O)(S)OC[C@H]3O[C@@H](n4ccc(N)nc4=O)[C@H](O)[C@@H]3OP(=O)(S)OC[C@H]3O[C@@H](n4ccc(=O)[nH]c4=O)[C@H](O)[C@@H]3OP(=O)(S)OC[C@H]3O[C@@H](n4ccc(=O)[nH]c4=O)[C@H](O)[C@@H]3OP(=O)(S)OCC(O)COP(=O)(S)O[C@H]3[C@@H](O)[C@H](n4ccc(=O)[nH]c4=O)O[C@@H]3COP(=O)(S)O[C@H]3[C@@H](O)[C@H](n4ccc(=O)[nH]c4=O)O[C@@H]3COP(=O)(S)O[C@H]3[C@@H](O)[C@H](n4ccc(N)nc4=O)O[C@@H]3COP(=O)(S)O[C@H]3[C@@H](O)[C@H](n4ccc5c(=O)[nH]c(N)nc54)O[C@@H]3COP(=O)(S)O[C@H]3[C@@H](O)[C@H](n4cnc5c(N)ncnc54)O[C@@H]3COP(=O)(S)O[C@H]3[C@@H](O)[C@H](n4ccc5c(=O)[nH]c(N)nc54)O[C@@H]3COP(=O)(S)O[C@H]3[C@@H](O)[C@H](n4ccc(N)nc4=O)O[C@@H]3COP(=O)(S)O[C@H]3[C@@H](O)[C@H](n4cnc5c(N)ncnc54)O[C@@H]3COP(=O)(S)O[C@H]3[C@@H](O)[C@H](n4ccc5c(=O)[nH]c(N)nc54)O[C@@H]3COP(=O)(S)O[C@H]3[C@@H](O)[C@H](n4ccc(=O)[nH]c4=O)O[C@@H]3COP(=O)(S)O[C@H]3[C@@H](O)[C@H](n4ccc(N)nc4=O)O[C@@H]3CO)[C@H]2O)c(=O)n1 (some centres undefined) | 75% | 0.6 | 50 | inactive | Active | Active | 519 pg/mL | 106 pg/mL |
| Nc1ccn([C@@H]2O[C@H](COP(=O)(S)O[C@H]3[C@@H](O)[C@H](n4cnc5c(N)ncnc54)O[C@@H]3CO)[C@@H](OP(=O)(S)OC[C@H]3O[C@@H](n4ccc5c(=O)[nH]c(N)nc54)[C@H](O)[C@@H]3OP(=O)(S)OC[C@H]3O[C@@H](n4ccc(=O)[nH]c4=O)[C@H](O)[C@@H]3OP(=O)(S)OC[C@H]3O[C@@H](n4ccc5c(=O)[nH]c(N)nc54)[C@H](O)[C@@H]3OP(=O)(S)OC[C@H]3O[C@@H](n4cnc5c(N)nc(N)nc54)[C@H](O)[C@@H]3OP(=O)(S)OC[C@H]3O[C@@H](n4cnc5c(N)ncnc54)[C@H](O)[C@@H]3OP(=O)(S)OC[C@H]3O[C@@H](n4ccc5c(=O)[nH]c(N)nc54)[C@H](O)[C@@H]3OP(=O)(S)OC[C@H]3O[C@@H](n4ccc(N)nc4=O)[C@H](O)[C@@H]3OP(=O)(S)OC[C@H]3O[C@@H](n4ccc(=O)[nH]c4=O)[C@H](O)[C@@H]3OP(=O)(S)OC[C@H]3O[C@@H](n4ccc(=O)[nH]c4=O)[C@H](O)[C@@H]3OP(=O)(S)OCC(O)COP(=O)(S)O[C@H]3[C@@H](O)[C@H](n4ccc(=O)[nH]c4=O)O[C@@H]3COP(=O)(S)O[C@H]3[C@@H](O)[C@H](n4ccc(=O)[nH]c4=O)O[C@@H]3COP(=O)(S)O[C@H]3[C@@H](O)[C@H](n4ccc(N)nc4=O)O[C@@H]3COP(=O)(S)O[C@H]3[C@@H](O)[C@H](n4ccc5c(=O)[nH]c(N)nc54)O[C@@H]3COP(=O)(S)O[C@H]3[C@@H](O)[C@H](n4cnc5c(N)nc(N)nc54)O[C@@H]3COP(=O)(S)O[C@H]3[C@@H](O)[C@H](n4cnc5c(N)nc(N)nc54)O[C@@H]3COP(=O)(S)O[C@H]3[C@@H](O)[C@H](n4ccc5c(=O)[nH]c(N)nc54)O[C@@H]3COP(=O)(S)O[C@H]3[C@@H](O)[C@H](n4ccc(=O)[nH]c4=O)O[C@@H]3COP(=O)(S)O[C@H]3[C@@H](O)[C@H](n4ccc5c(=O)[nH]c(N)nc54)O[C@@H]3COP(=O)(S)O[C@H]3[C@@H](O)[C@H](n4ccc(N)nc4=O)O[C@@H]3COP(=O)(S)O[C@H]3[C@@H](O)[C@H](n4cnc5c(N)ncnc54)O[C@@H]3CO)[C@H]2O)c(=O)n1 (some centres undefined) | 74% | 2 | 13.4 | inactive | Active | Active | 864 pg/mL | 123 pg/mL |
| Nc1ccn([C@@H]2O[C@H](COP(=O)(S)O[C@H]3[C@@H](O)[C@H](n4cnc5c(N)ncnc54)O[C@@H]3COP(=O)(S)O[C@H]3[C@@H](O)[C@H](n4ccc5c(=O)[nH]c(N)nc54)O[C@@H]3COP(=O)(S)O[C@H]3[C@@H](O)[C@H](n4ccc(N)nc4=O)O[C@@H]3COP(=O)(S)O[C@H]3[C@@H](O)[C@H](n4ccc5c(=O)[nH]c(N)nc54)O[C@@H]3COP(=O)(S)O[C@H]3[C@@H](O)[C@H](n4ccc(=O)[nH]c4=O)O[C@@H]3COP(=O)(S)O[C@H]3[C@@H](O)[C@H](n4ccc5c(=O)[nH]c(N)nc54)O[C@@H]3COP(=O)(S)O[C@H]3[C@@H](O)[C@H](n4cnc5c(N)ncnc54)O[C@@H]3COP(=O)(S)O[C@H]3[C@@H](O)[C@H](n4cnc5c(N)ncnc54)O[C@@H]3CO)[C@@H](OP(=O)(S)OC[C@H]3O[C@@H](n4ccc(=O)[nH]c4=O)[C@H](O)[C@@H]3OP(=O)(S)OC[C@H]3O[C@@H](n4ccc(=O)[nH]c4=O)[C@H](O)[C@@H]3OP(=O)(S)OCC(O)COP(=O)(S)O[C@H]3[C@@H](O)[C@H](n4ccc(=O)[nH]c4=O)O[C@@H]3COP(=O)(S)O[C@H]3[C@@H](O)[C@H](n4ccc(=O)[nH]c4=O)O[C@@H]3COP(=O)(S)O[C@H]3[C@@H](O)[C@H](n4ccc(N)nc4=O)O[C@@H]3COP(=O)(S)O[C@H]3[C@@H](O)[C@H](n4cnc5c(N)ncnc54)O[C@@H]3COP(=O)(S)O[C@H]3[C@@H](O)[C@H](n4ccc5c(=O)[nH]c(N)nc54)O[C@@H]3COP(=O)(S)O[C@H]3[C@@H](O)[C@H](n4ccc(N)nc4=O)O[C@@H]3COP(=O)(S)O[C@H]3[C@@H](O)[C@H](n4ccc5c(=O)[nH]c(N)nc54)O[C@@H]3COP(=O)(S)O[C@H]3[C@@H](O)[C@H](n4ccc(=O)[nH]c4=O)O[C@@H]3COP(=O)(S)O[C@H]3[C@@H](O)[C@H](n4ccc5c(=O)[nH]c(N)nc54)O[C@@H]3COP(=O)(S)O[C@H]3[C@@H](O)[C@H](n4cnc5c(N)ncnc54)O[C@@H]3COP(=O)(S)O[C@H]3[C@@H](O)[C@H](n4cnc5c(N)ncnc54)O[C@@H]3CO)[C@H]2O)c(=O)n1 (some centres undefined) | 79% | 0.5 | 41.4 | inactive | Active | Active | 171 pg/mL | 123 pg/mL |
